In the library only some 9.6% were active in any assay of this set; here they are far more common.
PMI act satM6P: increases human PMI activity with near-saturating mannose 6-phosphate; P34949; coupled PMI enzyme assay, resazurin fluorescence, 20 min; stronger effect = higher value; 1 = untreated enzyme, 0 = substrate-free blank; activation factor at 20 µM; 0.34% of 190,000 active;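 active = activation factor of 2 or more at 20 µM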
Target sequence (P34949 whole entry, looked up): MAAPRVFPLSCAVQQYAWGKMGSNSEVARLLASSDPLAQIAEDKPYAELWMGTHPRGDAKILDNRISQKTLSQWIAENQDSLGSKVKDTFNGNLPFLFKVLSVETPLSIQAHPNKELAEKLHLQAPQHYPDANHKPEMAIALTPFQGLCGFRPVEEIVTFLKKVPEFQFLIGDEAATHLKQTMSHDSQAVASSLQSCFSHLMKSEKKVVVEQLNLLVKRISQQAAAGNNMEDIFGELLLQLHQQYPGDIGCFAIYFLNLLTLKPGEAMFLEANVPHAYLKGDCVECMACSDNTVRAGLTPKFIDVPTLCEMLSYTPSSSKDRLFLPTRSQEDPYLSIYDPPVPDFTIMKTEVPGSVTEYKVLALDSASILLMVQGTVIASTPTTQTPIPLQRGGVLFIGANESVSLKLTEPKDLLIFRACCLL
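Technique: Diaphorase-driven resazurin-to-resorufin fluorescence, excitation 544, emission 590 nm | Assay system: Human PMI in coupled enzyme assay | Times: Enzyme reaction with compound 20 min at room temperature | Medium: HEPES-buffered pH 7.4 with magnesium and detergent | Reagent: Mannose-6-phosphate 1.0 mM (near-saturating) plus 0.22 mM NADP+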
Lmaj promast: Leishmania major promastigote growth inhibition. Leishmania major promastigotes, resazurin fluorescence viability. inhibition, % at 10 µM. 9% of 200,000 active; in the data active = inhibition above about 50%;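 note: promastigotes grown with compound for 44 hours at 28 °C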
PMI act: activators of human phosphomannose isomerase. P34949. purified human PMI, coupled resazurin fluorescence, 20 min; stronger effect = higher value; 1 = vehicle control, 0 substrate-free wells. 0.005% of 190,000 active. activation factor at 20 µM;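 active = activation factor of 2 or more at 20 µM, relative to plate controls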
bCat KO growth: beta-catenin-lacking colon tumor cell growth suppression; HCT116 beta-catenin knockout viability, CellTiter-Glo, 60 h; stronger effect = lower value; viability, % at 10 µM; 1.5% of 140,000 active; AID 818;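 active = viability at or under a set limit, the compound median less 4 SD, cut at about 6% in these data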
HCT116 PTEN-null: growth suppressors of cells with PTEN tumor suppressor deletion; 1.2% of 140,000 active; viability, % at 10 µM; HCT116 PTEN-null viability, CellTiter-Glo, 60 h; stronger effect = lower value;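 active = viability at or below a set limit, 4 SD under the median of all tested compounds, cut at about 3.7% in these data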;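 note: PTEN knockout HCT116 line with beta catenin targeted HCT116 as companion control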
Hits are given with their value; 0 = inactive; - = not tested or not shown.

SMILES	PMI act satM6P	Lmaj promast	PMI act	bCat KO growth	HCT116 PTEN-null
Cc1ccc2cc(CN(Cc3ccc(F)cc3)Cc3nnnn3C3CCCC3)c(=O)[nH]c2c1	0	80.9	0	0	0
CC(/C=C/c1ccc(O)cc1)=N/O	0	0	0	0	0
CCOC(=O)c1cc(-c2ccc(OC)cc2)n(CCC(=O)NCCN2CCC(C)CC2)c1C	0	0	0	-	-
CCOC(=O)c1c(-c2ccccc2)csc1NC(=O)c1ccc(S(=O)(=O)N2CCOCC2)cc1	0	0	0	0	0
CCOc1cc(/C=N/n2cnnc2)ccc1OCC(=O)Nc1ccccc1OC	0	0	0	0	0
Cc1ccc2c(c1)Oc1ccc([N+](=O)[O-])cc1C(=O)N2	0	0	0	-	-
O=C1NCC(c2ccccc2)C1C(=O)N/N=C/c1ccc(Cl)s1 (stereo not drawn)	0	0	0	-	-
CCN1C(=O)N(CN2CCOCC2)C2C1N(CN1CCOCC1)C(=O)N2CC (stereo not drawn)	0	-	0	-	-
O=C(NCCOc1ccccc1F)c1ccccc1SCc1ccc(F)cc1	0	54	0	0	0
Cc1cc(NC2CCCCC2)nc2ccccc12	0	84	0	-	-
CCCCNC(=O)c1ccccc1NC(=O)CN(c1ccccc1)S(=O)(=O)N(C)C	0	64.7	0	0	0
Cc1nc(NC(=O)COC(=O)CCS(=O)(=O)c2ccccc2Cl)c(Cl)cc1Cl	0	0	0	0	0
COCCOC(=O)C1=C(C)OC(N)=C(C#N)C1c1cc2cccc(C)c2nc1Cl (stereo not drawn)	0	0	0	-	-
COc1cc2c(cc1OC)CN(C(=O)c1ccccc1C(=O)O)CC2	0	0	0	0	0
CCCCOc1ccccc1C1C(C(=O)OC)=C(C)N(C)C(C)=C1C(=O)OC	0	87.7	0	0	0
COc1cc(CNCCSc2nnnn2C)cc(Br)c1OCc1ccccc1	0	56.2	0	-	-
CCN(CC)CCCNc1nc2cc(OC)c(OC)cc2c2nc(-c3ccccc3)nn12	0	101	0	0.8	0.8
CCN1CCN(CCOc2ccc(Cl)cc2)CC1	0	78	0	-	-
COc1ccc(OC)c(/C(O)=C/C(=O)C(=O)Nc2ccccc2OC)c1	0	96	0	0	0
COc1ccc(C(CCN)Cc2ccccc2)cc1 (stereo not drawn)	0	51	0	-	-
CCOC(=O)N1CCN(CC(O)COC(CC)c2ccccc2)CC1 (stereo not drawn)	0	91	0	0	0
CN(CCC(=O)Nc1ccc(Br)cc1)Cc1ccccc1	0	0	0	0	0
CCOC(=O)C1=C(C)Nc2sc(C(=O)c3ccc(F)cc3)c(N)c2C1c1ccc(C(=O)OC)cc1 (stereo not drawn)	0	91	0	0	0
COCCN(C(=S)Nc1cccc(C)c1)C(C)c1cccnc1 (stereo not drawn)	0	63.9	0	-	-
COc1ccccc1NC(=S)NC1CCCCCC1	0	0	0	0	0
SMILES	PMI act satM6P	Lmaj promast	PMI act	bCat KO growth	HCT116 PTEN-null
CCOc1ccc2nc3sc(C(=O)N4CCOCC4)c(N)c3cc2c1	-	93	-	-	-
CCOC(=O)C(C(=O)OCC)C(Nc1cccc(Br)c1)c1ccccc1 (stereo not drawn)	0	0	0	3.5	1.6
COc1cccc(-n2nnc3c(=O)n(CC(=O)Nc4ccc(C)cc4)cnc32)c1	0	0	0	-	-
CCCCOc1ccccc1NC(=O)CC1Nc2ccccc2NC1=O (stereo not drawn)	0	-	0	-	-
CCOC(=O)CC(NC(=O)c1cccc2c1C(=O)N(Cc1cccnc1)C2)c1ccc(OC(C)C)cc1 (stereo not drawn)	0	0	0	-	-
Cc1[nH]c2ccccc2c1C(=O)COC(=O)CCS(=O)(=O)c1ccccc1Cl	0	60	0	0	0
CCOC(=O)/C=C1\SCC(=O)N1CCOc1cccc(Br)c1	0	0	0	0	0
CCNc1nc(NC(C)(C)C)nc(N(C#N)CC)n1	0	0	0	0	0
CCCN1CCC2(CC1)C(C#N)=C(N)Oc1c2sc2nc(C)cc(C)c12	0	52	0	0	0
COCCn1c(COc2ccc(C)cc2)nc2ccccc21	0	0	0	0	0
C=CCOC(=O)C1=C(C)NC(SCC)=C(C#N)C1c1ccc(Cl)cc1 (stereo not drawn)	0	100	0	0	0
COCC(=O)NNS(=O)(=O)c1ccccc1[N+](=O)[O-]	0	54.2	0	0	0

High-throughput results: PubChem, several laboratories
